Results pooled from the literature.
Lines come from different studies, so protocols differ.
Mode: agonist
Peroxisome proliferator-activated receptor alpha: Peroxisome proliferator-activated receptor alpha (Rattus norvegicus, UniProt P37230)
GPR84: G-protein coupled receptor 84 (GPR84, Homo sapiens, UniProt Q9NQS5)
DRD2: D(2) dopamine receptor (DRD2, Homo sapiens, UniProt P14416)

| target | test | EC50 [nM] | Compound |
| --- | --- | --- | --- |
| Neuromedin-U receptor 2 (Mus musculus, UniProt Q8BZ39) | β-arrestin recruitment | 0.331 | CC(C)C[C@H](NC(=O)[C@H](Cc1ccccc1)NC(=O)[C@H](Cc1ccc(O)cc1)NC(=O)CNC(=O)[C@H](CCCNC(=N)N)NC(=O)[C@H](CO)NC(=O)[C@H](CCC(N)=O)NC(=O)[C@H](CO)NC(=O)[C@H](C)NC(=O)[C@H](Cc1ccccc1)NC(=O)[C@@H]1CCCN1C(=O)[C@H](CO)NC(=O)[C@H](CCC(N)=O)NC(=O)[C@H](Cc1ccccc1)NC(=O)[C@H](CCC(=O)O)NC(=O)[C@H](CCC(=O)O)NC(=O)[C@H](CC(=O)O)NC(=O)[C@@H](NC(=O)[C@H](CCCNC(=N)N)NC(=O)[C@@H](N)Cc1ccccc1)C(C)C)C(=O)N[C@@H](Cc1ccccc1)C(=O)N[C@@H](CCCNC(=N)N)C(=O)N1CCC[C@H]1C(=O)N[C@@H](CCCNC(=N)N)C(=O)N[C@@H](CC(N)=O)C(N)=O |
| Peroxisome proliferator-activated receptor alpha | reporter gene, luciferase | 2200 | Cc1nc(-c2ccc(C(F)(F)F)cc2)sc1C(=O)NCc1ccc(OC(C)(C)C(=O)O)cc1 |
| Adenosine receptor A3 (ADORA3, Homo sapiens, UniProt P0DMS8) | cAMP | 2000 | CC(C)=CCNc1ncnc2c1ncn2[C@@H]1O[C@H](CO)[C@@H](O)[C@H]1O |
| GPR84 | cAMP | 30.2 | CCCCCCCCCNc1cc(=O)[nH]c(=O)[nH]1 |
| Melanocortin receptor 3 (MC3R, Homo sapiens, UniProt P41968) | cAMP | 165 | CCCC[C@H](NC(=O)[C@H](CO)NC(=O)[C@H](Cc1ccc(O)cc1)NC(=O)[C@H](CO)NC(C)=O)C(=O)N[C@@H](CCC(=O)O)C(=O)N[C@@H](Cc1c[nH]cn1)C(=O)N[C@@H](C)C(=O)N[C@@H](CCCNC(=N)N)C(=O)N[C@@H](Cc1c[nH]c2ccccc12)C(=O)NCC(=O)N[C@@H](CCCCN)C(=O)N1CCC[C@H]1C(=O)N[C@H](C(=O)NCC(=O)N[C@@H](CCCCN)C(=O)N[C@@H](CCCCN)C(=O)N[C@@H](CCCNC(=N)N)C(N)=O)C(C)C |
| GPR84 | cAMP | 1500 | O=Nc1c(NCCCc2ccccc2)[nH]c(=O)[nH]c1=O |
| Vasopressin V2 receptor (AVPR2, Homo sapiens, UniProt P30518) | cAMP, TR-FRET | 0.024 | NCCCC[C@H](NC(=O)[C@@H]1CCCN1C(=O)[C@@H]1CSSC[C@H](N)C(=O)N[C@@H](Cc2ccc(O)cc2)C(=O)N[C@@H](Cc2ccccc2)C(=O)N[C@@H](CCC(N)=O)C(=O)N[C@@H](CC(N)=O)C(=O)N1)C(=O)NCC(N)=O |
| DRD2 | β-arrestin recruitment | 160 | FC(F)(F)c1nc2cc(OCCCCN3CCN(c4cccc(Cl)c4Cl)CC3)ccc2s1 |
| Peroxisome proliferator-activated receptor alpha | reporter gene, luciferase | 122000 | Cc1ccc(C)c(OCCCC(C)(C)C(=O)O)c1 |
| DRD2 | cAMP, luciferase | 28 | CNc1nc2cc(OCCCCN3CCN(c4cccc5ccc(C)nc45)CC3)ccc2s1 |
| GPR84 | cAMP | 389 | O=c1cc(NCCc2cccc(F)c2)[nH]c(=O)[nH]1 |
